Measurements published in the RNAGym collection of RNA variant scans (doi:10.1126/science.aae0568).
Fewer inactive variants are shown than the library holds.

B1: tRNA (parent)
chain: GUUCCGUUGGCGUAAUGGUAACGCGUCUCCCUCCUAAGGAGAAGACUGCGGGUUCGAGUCCCGUACGGAACG

Variants of: B1
Assay: yeast fitness relative to wild type (ratio to wild type); higher = fitter; tRNA-Arg(CCU), competitive growth, 37 C, YPD
In short: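 Start and end populations of a pooled competition were compared by 100-nucleotide paired-end sequencing of gene amplicons. The Saccharomyces cerevisiae strains carried tRNA-Arg(CCU) gene variants at the native genomic locus, synthesised with a 3% per-site mutation rate at 69 sites, and competed in YPD at 37°C for 24 hours in six parallel replicates. Darwinian fitness relative to wild type was based on the change in genotype frequencies. Genotypes required ≥ 100 starting reads, and estimates < 0.5 were set to 0.5.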

Variant	yeast fitness
A15U A20G C30A G63C	≤ 0.5
A15G C49U	1.07
A15C A36U A65C	0.54
A15U C60G G67A	≤ 0.5
A15C A36G U47C C55A	≤ 0.5
A15U C49G C55U A65U	0.56
A15G C29G C31G A37C C66A	≤ 0.5
A15G G17C C33A G56C A65C G68A	≤ 0.5
A15C G44A U53C U64C	≤ 0.5
A15U C24U A65G	0.53
A15C C29U C31U G67C	0.591
A15G G56A A65C	0.619
A14U U35A G52A C61G C66A	≤ 0.5
A15C A20G A70C	0.6
A15U A57C A65U	0.794
A15G A42G C61U	0.579
A15G C46G C61G A65G	0.756
A15U C31U A70G	0.629
A15C C30A C34A A42C G56A A57U	≤ 0.5
A15C C29U G39C A42U G50U G51C G63A A65U	≤ 0.5
A15G A21G G39A	0.649
A15C G17A G18A A36C	≤ 0.5
A15G C29U	0.952
A15G C31G A40U C60G G67A	0.529

Variant	yeast fitness
A15U C29U	0.749
A14U U16G U19A A42G G52A	≤ 0.5
A15C G67C	0.684
A15C C30A	0.666
A15G C24G U28A G52C A65C	≤ 0.5
A15U G18C A21G U59A C61G	≤ 0.5
A15C C31G	0.632
A15U C31U C46G A65G A70U	≤ 0.5
A15C G23C C60U	≤ 0.5
A14U U26G G56A A65G C66U	≤ 0.5
A15G C61A A69U	0.643
A15C A36U A69U	0.509
A15U G44A G58A G68C	≤ 0.5
A14U U26C A57U	≤ 0.5
A15C U47G G52C	≤ 0.5
A15C C27U U28A A40U	≤ 0.5
A15G U19C A37U C49U G51A	0.555
A15G C29G A37C A42U A57G G67A	≤ 0.5
A15U U28A C46A	0.507
A15U A43U C62U	0.611
A15U C22G C31U	0.536
A15G C29A G58C	0.503
A15U U19A A20G A40U A43U C60G C62U A65G	≤ 0.5
A15C C29G C30G U47C	≤ 0.5

Variant	yeast fitness
A15G A43U C60G	≤ 0.5
A15C C31A C34A G67C	≤ 0.5
A15G U26G C30U G52A	≤ 0.5
A15C U47G G68U	≤ 0.5
A15G A36U U59A	≤ 0.5
A15U C62U	0.787
A15G U32A A43U	0.603
A15G C24A C46A	0.64
A15U A40G C46U	0.697
A15U C29U C33U	≤ 0.5
A15G A20C C62G	0.731
A15U C24A C34G G39U A65G	0.651
A15C C49G C62U	0.636
A15C U59G	0.673
A15G U26A A45G C60U C62A	0.562
A15U C31U C33U G67A	0.642
A15C C31U C62G U64G A65G G67C	≤ 0.5
A15U G52C A65U G67C	≤ 0.5
A15G G23C	0.712
A15G C33U G50A	≤ 0.5
A15C A57C	≤ 0.5
A15G C30A G48C	≤ 0.5
A15U A21C G39C U54A	≤ 0.5
A15C U47A A65C	0.561

Variant	yeast fitness
A15U C46A G68U A70C	≤ 0.5
A15C U47A	1.09
A15C G50A C55U C61G	0.804
A15C G23A A42C G48A G50C	≤ 0.5
A15C A36U G39A	≤ 0.5
A15G A42C G52C	≤ 0.5
A14U U16G U19A A42G	0.512
A15G C24G C49U	0.541
A15C A36U	0.633
A15G U47C G68C	≤ 0.5
A15C C27U C62U	≤ 0.5
A15C A43G C46A G68A	≤ 0.5
A15C U32A A65C	≤ 0.5
A14U U28A U59C C60G	≤ 0.5
A15U A21U	0.708
A15U G25A C55G	0.555
A15U G25C C34A	0.941
A15C C31G A40U	0.624
A15G A40U	0.767
A15C G52C	0.575
A15G C29A U47G U54A G58A	≤ 0.5
A15U A20U C24U A65G A70C	≤ 0.5
A15U U16G U35A U59A	≤ 0.5
A15C G25A U28A	≤ 0.5

Variant	yeast fitness
A15G C30G C31A C66U	≤ 0.5
A15G U28C U35A G38A C46G C62U G67U	≤ 0.5
A15G A57U A65U	≤ 0.5
A15G C34G C46U	≤ 0.5
A15G G48A A65C	0.686
A14U U19C C29U C30A A45C	≤ 0.5
A15U A69C	0.77
A15U G44C	0.727
A15G A20C A43U U54A	≤ 0.5
A15U C29A C55A	≤ 0.5
A15U G63A A69C	0.539
A15G U26G C30U G51U G52A	≤ 0.5
A15G G41A	0.854
A15C C22A C31A G38C G58C	0.542
A15C C34G A37U C46G A69U	≤ 0.5
A15U C30G C61U G68A	≤ 0.5
A15U G39A	0.667
A15C U28C G48C G68U A69U	≤ 0.5
A15U A20C C46G G50C C61G	0.604
A15C A40U	0.833
A15C C24U C66U	≤ 0.5
A15C U47A G52C	0.539
A15C U35A	0.599
A15C U53G	0.621

Variant	yeast fitness
A15U G17C A45U C49G C55U A70U	≤ 0.5
A15C U28A C34G A43U G68C	≤ 0.5
A15G C49A G56A	0.506
A15U G38C G39A A43C G48A	≤ 0.5
A15G C29G C33A G67A	0.569
A14U U53C	0.613
A15G C30U C55U	≤ 0.5
A15G A42C C46A	≤ 0.5
A15C U26C G56A C61U	≤ 0.5
A15G A42C G51C G67C	≤ 0.5
A15C G25A A65C	0.711
A15U G63C C66G	≤ 0.5
A15G A45U	0.987
A15G G18A U54A	≤ 0.5
A15U C24A G25A U47C G52C A65U	≤ 0.5
A15G G44A G50C	≤ 0.5
A14U U26G C49G	≤ 0.5
A15G A45U A70U	0.692
A15U C24U C27U	≤ 0.5
A15G U28C C30U A36C A45U G50C	≤ 0.5
A15C A21G C22U C49U U53C	≤ 0.5
A15G G18C	0.7
A15C U47C A69U	0.551
A15U C29A C34G C62U G68A	0.616

Variant	yeast fitness
A15C G25C C29U U35C A43U G67C	≤ 0.5
A14U U28A G67C	≤ 0.5
A15U A40C C49U	0.528
A15G G38A A40C G41C C49U	0.597
A15C G17A A57C	0.527
A15C C29U G39C A42U G48C G50U G51C A65U	≤ 0.5
A15C A36U C46G G56A C60A C62G C66A	≤ 0.5
A15U C33G C49A C60G	≤ 0.5
A15C G39A A57G C66U	≤ 0.5
A14U U47A A69G	0.66
A15C G17A U54C C55G	≤ 0.5
A15U C46A C61G A69G	≤ 0.5
A15G G23A C60U	≤ 0.5
A15C A36U A42G U59C C60A	≤ 0.5
A15U C24U G25C A37U A40C U53C G58C	≤ 0.5
A15G A36G A37G	0.624
A15G G17A G48A	0.681
A15C G39A U64C A65G	≤ 0.5
A15G G17A A69C	0.586
A15U A45G C49G	≤ 0.5
A14U U19A A36C	≤ 0.5
A15C U54G	0.537
A15U A20C A43C G51A G56C	≤ 0.5
